Measured values as given in ChEMBL document CHEMBL1165950, “Design and synthesis of new potent anticancer pyrazoles with high FLT3 kinase inhibitory selectivity” (Bioorg Med Chem, 2010).

Columns and labels:
Format in all cases: functional
SK-MEL-28 [1] = test: Cytotoxicity against human SK-MEL-28 cells assessed as cell growth at 10 uM after 48 hrs by sulforhodamine B assay; conditions: SK-MEL-28, 48 h, read-out: Activity
MCF7 [2] = test: Growth inhibition of human MCF7 cells after 48 hrs by sulforhodamine B assay; conditions: MCF7, 48 h
Method in brief: (§1)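 NCI 60-cell screen, five-dose mode. Cells grown in RPMI 1640 with 5% FBS and 2 mM L-glutamine and plated at 5000-40,000 cells/well according to doubling time. After 24 h preincubation, a Tz plate was TCA-fixed. Five concentrations (10-fold or 1/2 log dilutions) were applied for 48 h at 37 °C. SRB staining read at 515 nm. IC50 taken from [(Ti-Tz)/(C-Tz)]×100 = 50.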

MCF7 [3] = test: Cytotoxicity against human MCF7 cells assessed as cell growth at 10 uM after 48 hrs by sulforhodamine B assay; conditions: MCF7, 48 h, read-out: Activity
KM12 = test: Cytotoxicity against human KM12 cells assessed as cell growth at 10 uM; conditions: read-out: Activity
Method in brief: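 NCI-60 screen: cells grown in RPMI 1640 with 5% FBS and 2 mM L-glutamine, plated at 5000–40,000 cells/well according to doubling time, and preincubated 24 h at 37 °C, 5% CO2. The single 10 µM dose (DMSO stock) was added, then incubated 48 h. Cells were TCA-fixed and stained with 0.4% SRB, read at 515 nm, and growth % calculated against time-zero and control plates.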

SR [4] = test: Cytotoxicity against human SR cells assessed as cell growth at 0.01 uM after 48 hrs by sulforhodamine B assay; conditions: read-out: Activity
MDA-MB-435 = test: Cytotoxicity against human MDA-MB-435 cells assessed as cell growth at 0.01 uM after 48 hrs by sulforhodamine B assay; conditions: MDA-MB-435, 48 h, read-out: Activity
PC-3 = test: Cytotoxicity against human PC3 cells assessed as cell growth at 10 uM after 48 hrs by sulforhodamine B assay; conditions: PC-3, 48 h, read-out: Activity
[5] = Cytotoxicity against human […] cells assessed as cell growth at 10 uM after 48 hrs by sulforhodamine B assay; conditions: read-out: Activity
NCI-H226 [6] = test: Cytotoxicity against human NCI-H226 cells assessed as cell growth at 1 uM after 48 hrs by sulforhodamine B assay; conditions: NCI-H226, 48 h, read-out: Activity
DU-145 = test: Cytotoxicity against human DU145 cells assessed as cell growth at 0.01 uM after 48 hrs by sulforhodamine B assay; conditions: DU-145, 48 h, read-out: Activity
SK-MEL-28 [7] = test: Cytotoxicity against human SK-MEL-28 cells assessed as cell growth at 100 nM after 48 hrs by sulforhodamine B assay; conditions: SK-MEL-28, 48 h, read-out: Activity
MCF7 [8] = test: Cytotoxicity against human MCF7 cells assessed as cell growth at 100 nM after 48 hrs by sulforhodamine B assay; conditions: MCF7, 48 h, read-out: Activity
RXF 393 [9] = test: Cytotoxicity against human RXF393 cells assessed as cell growth at 100 nM after 48 hrs by sulforhodamine B assay; conditions: RXF 393, 48 h, read-out: Activity
SR [10] = test: Growth inhibition of human SR cells after 48 hrs by sulforhodamine B assay; method in brief: as §1
OVCAR-3 = test: Cytotoxicity against human OVCAR-3 cells assessed as cell growth at 0.01 uM after 48 hrs by sulforhodamine B assay; conditions: OVCAR-3, 48 h, read-out: Activity
CCRF-CEM = test: Cytotoxicity against human CCRF-CEM cells assessed as cell growth at 10 uM; conditions: read-out: Activity
Method in brief: (§2)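 Single-dose NCI-60 screen at 10 µM. Cells were grown in RPMI 1640 with 5% FBS and 2 mM L-glutamine, then treated for 48 h at 37 °C. Protein was measured by SRB staining with absorbance at 515 nm. Percentage growth was recorded, and inhibition percentage was calculated as 100 minus growth percentage.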

NCI-H226 [11] = test: Growth inhibition of human NCI-H226 cells after 48 hrs by sulforhodamine B assay; conditions: NCI-H226, 48 h; for CC50: read-out: LC50 (the source's name); method in brief: as §1
HCC 2998 [12] = test: Growth inhibition of human HCC2998 cells after 48 hrs by sulforhodamine B assay; conditions: HCC 2998, 48 h; for CC50: read-out: LC50 (the source's name); method in brief: as §1
MCF7 [13] = test: Cytotoxicity against human MCF7 cells assessed as cell growth at 1 uM after 48 hrs by sulforhodamine B assay; conditions: MCF7, 48 h, read-out: Activity
HOP-92 = test: Cytotoxicity against human HOP92 cells assessed as cell growth at 10 uM; conditions: read-out: Activity; method in brief: as §2
SK-MEL-28 [14] = test: Cytotoxicity against human SK-MEL-28 cells assessed as cell growth at 0.001 uM after 48 hrs by sulforhodamine B assay; conditions: SK-MEL-28, 48 h, read-out: Activity
ACHN = test: Cytotoxicity against human ACHN cells assessed as cell growth at 0.01 uM after 48 hrs by sulforhodamine B assay; conditions: read-out: Activity
SK-MEL-28 [15] = test: Growth inhibition of human SK-MEL-28 cells after 48 hrs by sulforhodamine B assay; conditions: SK-MEL-28, 48 h; for CC50: read-out: LC50 (the source's name); method in brief: as §1
RXF 393 [16] = test: Growth inhibition of human RXF393 cells after 48 hrs by sulforhodamine B assay; conditions: RXF 393, 48 h; method in brief: as §1
SR [17] = test: Cytotoxicity against human SR cells assessed as cell growth at 1 uM after 48 hrs by sulforhodamine B assay; conditions: read-out: Activity
RXF 393 [18] = test: Cytotoxicity against human RXF393 cells assessed as cell growth at 1 uM after 48 hrs by sulforhodamine B assay; conditions: RXF 393, 48 h, read-out: Activity
SF-295 [19] = test: Cytotoxicity against human SF295 cells assessed as cell growth at 100 nM after 48 hrs by sulforhodamine B assay; conditions: SF-295, 48 h, read-out: Activity
RXF 393 [20] = test: Cytotoxicity against human RXF393 cells assessed as cell growth at 0.001 uM after 48 hrs by sulforhodamine B assay; conditions: RXF 393, 48 h, read-out: Activity
HCC 2998 [21] = test: Cytotoxicity against human HCC2998 cells assessed as cell growth at 1 uM after 48 hrs by sulforhodamine B assay; conditions: HCC 2998, 48 h, read-out: Activity
HCC 2998 [22] = test: Cytotoxicity against human HCC2998 cells assessed as cell growth at 10 uM after 48 hrs by sulforhodamine B assay; conditions: HCC 2998, 48 h, read-out: Activity
SR [23] = test: Cytotoxicity against human SR cells assessed as cell growth at 100 nM after 48 hrs by sulforhodamine B assay; conditions: read-out: Activity
NCI-H226 [24] = test: Cytotoxicity against human NCI-H226 cells assessed as cell growth at 100 nM after 48 hrs by sulforhodamine B assay; conditions: NCI-H226, 48 h, read-out: Activity
SF-295 [25] = test: Cytotoxicity against human SF295 cells assessed as cell growth at 10 uM after 48 hrs by sulforhodamine B assay; conditions: SF-295, 48 h, read-out: Activity
786-0 = test: Cytotoxicity against human 786-0 cells assessed as cell growth at 10 uM after 48 hrs by sulforhodamine B assay; conditions: 786-0, 48 h, read-out: Activity
CAKI-1 = test: Cytotoxicity against human Caki1 cells assessed as cell growth at 1 uM after 48 hrs by sulforhodamine B assay; conditions: CAKI-1, 48 h, read-out: Activity

## COc1cc(C)cc(-c2nn(CC#N)cc2-c2ccc(-c3cccc(C(C)=O)c3)nc2)c1
SK-MEL-28 [1]
  growth at 10 µM: -1%
MCF7 [2]
  GI50: 2.05 µM
  LC50: > 100 µM
  TGI: 15.9 µM
MCF7 [3]
  growth at 10 µM: -28%
KM12
  growth at 10 µM: 34.1%
SR [4]
  growth at 0.01 µM: 103%
MDA-MB-435
  growth at 0.01 µM: 94%
PC-3
  growth at 10 µM: 1%
[5]
  growth at 10 µM: -21%
NCI-H226 [6]
  growth at 1 µM: 29%
DU-145
  growth at 0.01 µM: 98%
SK-MEL-28 [7]
  growth at 0.1 µM: 74%
MCF7 [8]
  growth at 0.1 µM: 69%
RXF 393 [9]
  growth at 0.1 µM: 73%
SR [10]
  GI50: 1.62 µM
  LC50 (concentration killing 50% of cells): > 100 µM
  TGI: > 100 µM
OVCAR-3
  growth at 0.01 µM: 104%
CCRF-CEM
  growth at 10 µM: 15.4%
NCI-H226 [11]
  GI50: 4.29 µM
  TGI: 82.3 µM
  CC50: > 100 µM
HCC 2998 [12]
  GI50: 2.08 µM
  TGI: 6.77 µM
  CC50: 54.4 µM
MCF7 [13]
  growth at 1 µM: 7%
HOP-92
  growth at 10 µM: 48.4%
SK-MEL-28 [14]
  growth at 0.001 µM: 92%
ACHN
  growth at 0.01 µM: 90%
SK-MEL-28 [15]
  GI50: 3.63 µM
  TGI: 93.6 µM
  CC50: > 100 µM
RXF 393 [16]
  GI50: 1.49 µM
  LC50 (concentration killing 50% of the starting cells): 8.62 µM
  TGI: 3.59 µM
SR [17]
  growth at 1 µM: 22%
RXF 393 [18]
  growth at 1 µM: -58%
SF-295 [19]
  growth at 0.1 µM: 75%
RXF 393 [20]
  growth at 0.001 µM: 90%
HCC 2998 [21]
  growth at 1 µM: -17%
HCC 2998 [22]
  growth at 10 µM: -62%
SR [23]
  growth at 0.1 µM: 57%
NCI-H226 [24]
  growth at 0.1 µM: 86%

## COc1cc(C)cc(-c2nn(CC#N)cc2-c2ccnc(-c3ccc(N(C)C)cc3)c2)c1
SK-MEL-28 [1]
  growth at 10 µM: 13%
MCF7 [2]
  GI50: 0.0664 µM
  LC50: > 100 µM
  TGI: 22.7 µM
MCF7 [3]
  growth at 10 µM: -13%
KM12
  growth at 10 µM: 7.15%
SR [4]
  growth at 0.01 µM: 97%
MDA-MB-435
  growth at 0.01 µM: 94%
[5]
  growth at 10 µM: -28%
NCI-H226 [6]
  growth at 1 µM: 3%
DU-145
  growth at 0.01 µM: 99%
SK-MEL-28 [7]
  growth at 0.1 µM: 44%
MCF7 [8]
  growth at 0.1 µM: 24%
RXF 393 [9]
  growth at 0.1 µM: -25%
SR [10]
  GI50: 0.461 µM
  LC50 (concentration killing 50% of cells): > 100 µM
  TGI: > 10 µM
SF-295 [25]
  growth at 10 µM: -32%
OVCAR-3
  growth at 0.01 µM: 95%
NCI-H226 [11]
  GI50: 0.968 µM
  TGI: 127 µM
  CC50: > 100 µM
HCC 2998 [12]
  GI50: 0.455 µM
  TGI: 1.93 µM
  CC50: 9.69 µM
MCF7 [13]
  growth at 1 µM: 7%
SK-MEL-28 [14]
  growth at 0.001 µM: 100%
ACHN
  growth at 0.01 µM: 98%
SK-MEL-28 [15]
  GI50: 0.776 µM
  TGI: > 100 µM
  CC50: > 100 µM
RXF 393 [16]
  GI50: 0.258 µM
  LC50 (concentration killing 50% of the starting cells): > 100 µM
  TGI: 0.633 µM
786-0
  growth at 10 µM: -36%
SR [17]
  growth at 1 µM: 18%
RXF 393 [18]
  growth at 1 µM: -21%
SF-295 [19]
  growth at 0.1 µM: 3%
CAKI-1
  growth at 1 µM: 4%
RXF 393 [20]
  growth at 0.001 µM: 105%
HCC 2998 [21]
  growth at 1 µM: -51%
HCC 2998 [22]
  growth at 10 µM: -76%
SR [23]
  growth at 0.1 µM: 26%
NCI-H226 [24]
  growth at 0.1 µM: 49%
